Results taken from ChEMBL document CHEMBL1154946, “Synthetic atpenin analogs: Potent mitochondrial inhibitors of mammalian and fungal succinate-ubiquinone oxidoreductase” (Bioorg Med Chem Lett, 2010).
pIC50: −log10 of the molar value. Calls of active or inactive are those of the source. No cut-off for these calls is given here.

Tests used:
[1] = Inhibition of Septoria nodorum sub-mitochondrial membrane SQR assessed as ubiquinol-dependent reduction of DCIP after 10 mins by spectrophotometry; set-up: species or system Parastagonospora nodorum
In short: (§1)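 Complex II (SQR) activity in sub-mitochondrial membranes from bovine heart or Septoria nodorum, run in plate format. 20 mM succinate serves as electron donor, with decyl ubiquinone as acceptor and DCIP as terminal dye acceptor. The reaction is started by adding succinate and runs 10 min. Read-out is spectrophotometric, giving IC50.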

[2] = Inhibition of bovine heart sub-mitochondrial membrane SQR assessed as ubiquinol-dependent reduction of DCIP after 10 mins by spectrophotometry; set-up: species or system Bos taurus; in short: as §1
Parastagonospora nodorum [3] = assay: Antifungal activity against Septoria nodorum at 200 ppm by whole plant assay; format: functional, organism-based
Parastagonospora nodorum [4] = assay: Antifungal activity against Septoria nodorum at 200 ppm; format: functional, organism-based

| SMILES | pIC50 [1] | pIC50 [2] | Activity (Parastagonospora nodorum [3]) | Activity (Parastagonospora nodorum [4]) |
| --- | --- | --- | --- | --- |
| COc1[nH]c(OC)c(C(=O)c2ccc(Cl)cc2)c(=O)c1OC | < 4.52 | < 4.52 | inactive | inactive |
| COc1[nH]cc(C(=O)c2ccc(Oc3ccccc3)cc2)c(=O)c1OC | 5.39 | 6.31 | inactive | inactive |
| COc1[nH]c(Br)c(C(=O)c2ccc(Cl)cc2)c(=O)c1OC | 5.71 | 5.90 | inactive | inactive |
| COc1[nH]cc(C(=O)c2ccccc2Oc2ccccc2)c(=O)c1OC | < 4.52 | < 4.52 | inactive | inactive |
| COc1[nH]c(C)c(C(=O)c2ccc(Cl)cc2)c(=O)c1OC | 4.86 | 4.86 | inactive | inactive |
| COc1nc(O)c(C(=O)c2ccc(Cl)cc2)c(O)c1OC | < 4.52 | 6.49 | inactive | inactive |
| COc1[nH]c(=O)c(C(=O)[C@@H](C)C[C@H](C)[C@@H](Cl)CCl)c(O)c1OC [ATPENIN A5] | 7.96 | 8.40 |  |  |
| COc1nc(OC(C)=O)c(C(=O)c2ccc(Cl)cc2)c(OC(C)=O)c1OC | < 4.52 | < 4.52 | inactive | inactive |
| COc1[nH]cc(C(=O)c2ccc(-c3ccccc3)cc2)c(=O)c1OC | 5.56 | 6.10 | inactive | inactive |
| CCCCC(C)C(=O)c1c(O)nc(OC)c(OC)c1O (stereo not drawn) | 6.91 | 7.70 | inactive | inactive |
| O=C(Nc1ccccc1-c1ccc(Cl)cc1)c1cccnc1Cl [BOSCALID] | 6.61 | 5.75 |  |  |
| COc1[nH]cc(C(=O)c2cccc(Cl)c2)c(=O)c1OC | < 4.52 | 5.18 | inactive | inactive |
| COc1[nH]cc(C(=O)c2ccccc2Cl)c(=O)c1OC | < 4.52 | < 4.52 | inactive | inactive |
| COc1nc(O)c(C(=O)C(c2ccccc2)c2ccccc2)c(O)c1OC | < 4.52 | 6.20 | inactive | inactive |
| COc1nc(O)c(C(=O)C(C)Cc2ccc(C(C)(C)C)cc2)c(O)c1OC (stereo not drawn) | 7.62 | 8.10 | inactive | inactive |
| COc1nc(O)c(C(=O)c2cccc(Oc3ccccc3)c2)c(O)c1OC | 5.63 | 6.95 | inactive | inactive |
| COc1nc(OS(C)(=O)=O)c(C(=O)c2ccc(Cl)cc2)c(OS(C)(=O)=O)c1OC | < 4.52 | < 4.52 | inactive | inactive |

Second part, led by results:

| pIC50 [1] | pIC50 [2] | SMILES | Activity (Parastagonospora nodorum [3]) | Activity (Parastagonospora nodorum [4]) |
| --- | --- | --- | --- | --- |
| < 4.52 | < 4.52 | CCC(C)C(=O)c1c[nH]c(OC)c(OC)c1=O (stereo not drawn) | inactive | inactive |
| 6.52 | 8.10 | COc1nc(O)c(C(=O)C(C)c2ccccc2)c(O)c1OC (stereo not drawn) | inactive | inactive |
| 5.59 | 7.02 | CCC(C)C(=O)c1c(O)nc(OC)c(OC)c1O (stereo not drawn) | inactive | inactive |
| 5.75 | 6.90 | COc1nc(O)c(C(=O)C2CCCCC2)c(O)c1OC | inactive | inactive |
| 6.63 | 6.90 | CCCCC(CC)C(=O)c1c(O)nc(OC)c(OC)c1O (stereo not drawn) | inactive | inactive |
| < 4.52 | < 4.52 | COc1ccc(C(=O)c2c[nH]c(OC)c(OC)c2=O)cc1 | inactive | inactive |
| 5.53 | 6.34 | COc1[nH]cc(C(=O)c2cccc(Oc3ccccc3)c2)c(=O)c1OC | inactive | inactive |
| 8.40 | 8.52 | CCCCCCCCCC(C)C(=O)c1c(O)nc(OC)c(OC)c1O (stereo not drawn) | inactive | inactive |
| 7.29 | 8.30 | COc1nc(O)c(C(=O)C(C)CCC=C(C)C)c(O)c1OC (stereo not drawn) | inactive | inactive |
| 4.57 | 5.47 | COc1[nH]cc(C(=O)c2ccc(Cl)cc2)c(=O)c1OC | inactive | inactive |
| 4.68 | 4.89 | COc1[nH]cc(C(=O)c2ccc3ccccc3c2)c(=O)c1OC | inactive | inactive |
